Test results reported in ChEMBL document CHEMBL4689842, “EUbOPEN Chemogenomics Library wave 1” (2021).

Tested on: HEK-293T
Experiment: Multiplex assay against HEK293T;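 on Population Tubulin-Different-Phenotype (%): share of the cells with healthy nuclei that show this phenotype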
Type: toxicity, cell-based
Settings: human
In short: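 On a CQ1 microscope at 37°C and 5% CO2, live cells were imaged after compound addition. They had been stained at seeding with Hoechst33342, BioTracker Green Microtubule Cytoskeleton Dye, MitoTracker Red and Annexin V Alexa Fluor 680. CellPathfinder machine-learning gating assigned cells to Hoechst high-intensity objects or normal cells, normal cells to healthy, pyknosed or fragmented nuclei, and pyknosed cells to mitotic or apoptotic. Tubulin, mitochondrial-mass and membrane-permeability phenotypes are per cents of healthy-nucleus cells.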

[1] = 12 h, 1 µM, compound concentration 1 uM, replicate 1
[2] = 12 h, 1 µM, compound concentration 1 uM, replicate 2
[3] = 12 h, 10 µM, compound concentration 10 uM, replicate 1
[4] = 12 h, 10 µM, compound concentration 10 uM, replicate 2
[5] = 24 h, 1 µM, compound concentration 1 uM, replicate 1
[6] = 24 h, 1 µM, compound concentration 1 uM, replicate 2
[7] = 24 h, 10 µM, compound concentration 10 uM, replicate 1
[8] = 24 h, 10 µM, compound concentration 10 uM, replicate 2
[9] = 48 h, 1 µM, compound concentration 1 uM, replicate 1
[10] = 48 h, 1 µM, compound concentration 1 uM, replicate 2
[11] = 48 h, 10 µM, compound concentration 10 uM, replicate 1
[12] = 48 h, 10 µM, compound concentration 10 uM, replicate 2

CC(C)NCC(O)COc1ccc(CCOCC2CC2)cc1.Cl (centres undefined) [BETAXOLOL HYDROCHLORIDE]
Population Apoptotic (%) [1]: 43%
Population Fragmented Nuclei (%) [1]: 7%
Population Healthy Nuclei (%) [1]: 49%
Population Hoechst High Intensity Objects (%) [1]: 10%
Population Membrane Permeable-Phenotype (%) [1]: 3%
Population Mitochondria Different-Phenotype (%) [1]: 82%
Population Mitotic Cells (%) [1]: 56%
Population Normal (%) [1]: 89%
Population Pyknosed Nuclei (%) [1]: 43%
Population Tubulin-Different-Phenotype (%) [1]: 56%
Total Cell Count [1]: 343
Population Apoptotic (%) [2]: 12%
Population Fragmented Nuclei (%) [2]: 6%
Population Healthy Nuclei (%) [2]: 43%
Population Hoechst High Intensity Objects (%) [2]: 1%
Population Membrane Permeable-Phenotype (%) [2]: 8%
Population Mitochondria Different-Phenotype (%) [2]: 14%
Population Mitotic Cells (%) [2]: 87%
Population Normal (%) [2]: 98%
Population Pyknosed Nuclei (%) [2]: 50%
Population Tubulin-Different-Phenotype (%) [2]: 19%
Total Cell Count [2]: 227
Population Apoptotic (%) [3]: 55%
Population Fragmented Nuclei (%) [3]: 9%
Population Hoechst High Intensity Objects (%) [3]: 13%
Population Membrane Permeable-Phenotype (%) [3]: 1%
Population Mitochondria Different-Phenotype (%) [3]: 100%
Population Mitotic Cells (%) [3]: 44%
Population Normal (%) [3]: 86%
Population Pyknosed Nuclei (%) [3]: 59%
Population Tubulin-Different-Phenotype (%) [3]: 95%
Total Cell Count [3]: 247
Population Apoptotic (%) [4]: 36%
Population Fragmented Nuclei (%) [4]: 3%
Population Healthy Nuclei (%) [4]: 30%
Population Hoechst High Intensity Objects (%) [4]: 2%
Population Membrane Permeable-Phenotype (%) [4]: 6%
Population Mitochondria Different-Phenotype (%) [4]: 71%
Population Mitotic Cells (%) [4]: 63%
Population Normal (%) [4]: 97%
Population Pyknosed Nuclei (%) [4]: 65%
Population Tubulin-Different-Phenotype (%) [4]: 77%
Total Cell Count [4]: 259
Population Apoptotic (%) [5]: 45%
Population Fragmented Nuclei (%) [5]: 6%
Population Healthy Nuclei (%) [5]: 60%
Population Hoechst High Intensity Objects (%) [5]: 7%
Population Membrane Permeable-Phenotype (%) [5]: 2%
Population Mitochondria Different-Phenotype (%) [5]: 65%
Population Mitotic Cells (%) [5]: 54%
Population Normal (%) [5]: 92%
Population Pyknosed Nuclei (%) [5]: 33%
Population Tubulin-Different-Phenotype (%) [5]: 37%
Total Cell Count [5]: 403
Population Apoptotic (%) [6]: 10%
Population Healthy Nuclei (%) [6]: 64%
Population Hoechst High Intensity Objects (%) [6]: 1%
Population Membrane Permeable-Phenotype (%) [6]: 7%
Population Mitochondria Different-Phenotype (%) [6]: 22%
Population Mitotic Cells (%) [6]: 89%
Population Normal (%) [6]: 98%
Population Pyknosed Nuclei (%) [6]: 29%
Population Tubulin-Different-Phenotype (%) [6]: 32%
Total Cell Count [6]: 314
Population Apoptotic (%) [7]: 69%
Population Fragmented Nuclei (%) [7]: 11%
Population Healthy Nuclei (%) [7]: 32%
Population Hoechst High Intensity Objects (%) [7]: 15%
Population Membrane Permeable-Phenotype (%) [7]: 4%
Population Mitochondria Different-Phenotype (%) [7]: 98%
Population Mitotic Cells (%) [7]: 30%
Population Normal (%) [7]: 84%
Population Pyknosed Nuclei (%) [7]: 55%
Population Tubulin-Different-Phenotype (%) [7]: 80%
Total Cell Count [7]: 258
Population Apoptotic (%) [8]: 47%
Population Fragmented Nuclei (%) [8]: 2%
Population Healthy Nuclei (%) [8]: 50%
Population Hoechst High Intensity Objects (%) [8]: 5%
Population Membrane Permeable-Phenotype (%) [8]: 3%
Population Mitochondria Different-Phenotype (%) [8]: 80%
Population Mitotic Cells (%) [8]: 52%
Population Normal (%) [8]: 94%
Population Pyknosed Nuclei (%) [8]: 46%
Population Tubulin-Different-Phenotype (%) [8]: 82%
Total Cell Count [8]: 321
Population Apoptotic (%) [9]: 28%
Population Fragmented Nuclei (%) [9]: 8%
Population Healthy Nuclei (%) [9]: 79%
Population Hoechst High Intensity Objects (%) [9]: 5%
Population Membrane Permeable-Phenotype (%) [9]: 1%
Population Mitochondria Different-Phenotype (%) [9]: 28%
Population Mitotic Cells (%) [9]: 71%
Population Normal (%) [9]: 94%
Population Pyknosed Nuclei (%) [9]: 12%
Population Tubulin-Different-Phenotype (%) [9]: 31%
Total Cell Count [9]: 701
Population Apoptotic (%) [10]: 11%
Population Fragmented Nuclei (%) [10]: 6%
Population Healthy Nuclei (%) [10]: 81%
Population Hoechst High Intensity Objects (%) [10]: 3%
Population Membrane Permeable-Phenotype (%) [10]: 4%
Population Mitochondria Different-Phenotype (%) [10]: 6%
Population Mitotic Cells (%) [10]: 88%
Population Normal (%) [10]: 97%
Population Pyknosed Nuclei (%) [10]: 11%
Population Tubulin-Different-Phenotype (%) [10]: 22%
Total Cell Count [10]: 601
Population Apoptotic (%) [11]: 67%
Population Fragmented Nuclei (%) [11]: 14%
Population Healthy Nuclei (%) [11]: 48%
Population Hoechst High Intensity Objects (%) [11]: 14%
Population Membrane Permeable-Phenotype (%) [11]: 0%
Population Mitochondria Different-Phenotype (%) [11]: 84%
Population Mitotic Cells (%) [11]: 32%
Population Normal (%) [11]: 85%
Population Pyknosed Nuclei (%) [11]: 36%
Population Tubulin-Different-Phenotype (%) [11]: 61%
Total Cell Count [11]: 288
Population Apoptotic (%) [12]: 40%
Population Fragmented Nuclei (%) [12]: 4%
Population Healthy Nuclei (%) [12]: 72%
Population Hoechst High Intensity Objects (%) [12]: 4%
Population Membrane Permeable-Phenotype (%) [12]: 1%
Population Mitochondria Different-Phenotype (%) [12]: 63%
Population Mitotic Cells (%) [12]: 59%
Population Normal (%) [12]: 95%
Population Pyknosed Nuclei (%) [12]: 23%
Population Tubulin-Different-Phenotype (%) [12]: 77%
Total Cell Count [12]: 435

Cc1[nH]c(/C=C2\C(=O)Nc3ccc(S(=O)(=O)N(C)c4cccc(Cl)c4)cc32)c(C)c1C(=O)N1CCN(C)CC1
Population Apoptotic (%) [1]: 60%
Population Fragmented Nuclei (%) [1]: 7%
Population Healthy Nuclei (%) [1]: 47%
Population Hoechst High Intensity Objects (%) [1]: 16%
Population Membrane Permeable-Phenotype (%) [1]: 7%
Population Mitochondria Different-Phenotype (%) [1]: 93%
Population Mitotic Cells (%) [1]: 39%
Population Normal (%) [1]: 83%
Population Pyknosed Nuclei (%) [1]: 44%
Population Tubulin-Different-Phenotype (%) [1]: 91%
Total Cell Count [1]: 198
Population Apoptotic (%) [2]: 23%
Population Fragmented Nuclei (%) [2]: 6%
Population Healthy Nuclei (%) [2]: 46%
Population Hoechst High Intensity Objects (%) [2]: 4%
Population Membrane Permeable-Phenotype (%) [2]: 18%
Population Mitochondria Different-Phenotype (%) [2]: 52%
Population Mitotic Cells (%) [2]: 76%
Population Normal (%) [2]: 95%
Population Pyknosed Nuclei (%) [2]: 47%
Population Tubulin-Different-Phenotype (%) [2]: 71%
Total Cell Count [2]: 243
Population Apoptotic (%) [3]: 67%
Population Fragmented Nuclei (%) [3]: 12%
Population Healthy Nuclei (%) [3]: 29%
Population Hoechst High Intensity Objects (%) [3]: 15%
Population Membrane Permeable-Phenotype (%) [3]: 5%
Population Mitochondria Different-Phenotype (%) [3]: 90%
Population Mitotic Cells (%) [3]: 32%
Population Normal (%) [3]: 84%
Population Pyknosed Nuclei (%) [3]: 57%
Population Tubulin-Different-Phenotype (%) [3]: 98%
Total Cell Count [3]: 214
Population Apoptotic (%) [4]: 50%
Population Fragmented Nuclei (%) [4]: 4%
Population Healthy Nuclei (%) [4]: 40%
Population Hoechst High Intensity Objects (%) [4]: 5%
Population Membrane Permeable-Phenotype (%) [4]: 19%
Population Mitochondria Different-Phenotype (%) [4]: 57%
Population Mitotic Cells (%) [4]: 50%
Population Normal (%) [4]: 94%
Population Pyknosed Nuclei (%) [4]: 55%
Population Tubulin-Different-Phenotype (%) [4]: 93%
Total Cell Count [4]: 157
Population Apoptotic (%) [5]: 55%
Population Fragmented Nuclei (%) [5]: 11%
Population Healthy Nuclei (%) [5]: 48%
Population Hoechst High Intensity Objects (%) [5]: 18%
Population Membrane Permeable-Phenotype (%) [5]: 3%
Population Mitochondria Different-Phenotype (%) [5]: 85%
Population Mitotic Cells (%) [5]: 44%
Population Normal (%) [5]: 81%
Population Pyknosed Nuclei (%) [5]: 40%
Population Tubulin-Different-Phenotype (%) [5]: 86%
Total Cell Count [5]: 212
Population Apoptotic (%) [6]: 24%
Population Fragmented Nuclei (%) [6]: 4%
Population Healthy Nuclei (%) [6]: 56%
Population Hoechst High Intensity Objects (%) [6]: 3%
Population Membrane Permeable-Phenotype (%) [6]: 7%
Population Mitochondria Different-Phenotype (%) [6]: 57%
Population Mitotic Cells (%) [6]: 75%
Population Normal (%) [6]: 96%
Population Pyknosed Nuclei (%) [6]: 38%
Population Tubulin-Different-Phenotype (%) [6]: 71%
Total Cell Count [6]: 295
Population Apoptotic (%) [7]: 88%
Population Fragmented Nuclei (%) [7]: 15%
Population Healthy Nuclei (%) [7]: 27%
Population Hoechst High Intensity Objects (%) [7]: 12%
Population Membrane Permeable-Phenotype (%) [7]: 5%
Population Mitochondria Different-Phenotype (%) [7]: 100%
Population Mitotic Cells (%) [7]: 11%
Population Normal (%) [7]: 87%
Population Pyknosed Nuclei (%) [7]: 56%
Population Tubulin-Different-Phenotype (%) [7]: 98%
Total Cell Count [7]: 230
Population Apoptotic (%) [8]: 83%
Population Fragmented Nuclei (%) [8]: 7%
Population Healthy Nuclei (%) [8]: 35%
Population Hoechst High Intensity Objects (%) [8]: 4%
Population Membrane Permeable-Phenotype (%) [8]: 10%
Population Mitochondria Different-Phenotype (%) [8]: 81%
Population Mitotic Cells (%) [8]: 16%
Population Normal (%) [8]: 95%
Population Pyknosed Nuclei (%) [8]: 57%
Population Tubulin-Different-Phenotype (%) [8]: 96%
Total Cell Count [8]: 162
Population Apoptotic (%) [9]: 55%
Population Fragmented Nuclei (%) [9]: 14%
Population Healthy Nuclei (%) [9]: 56%
Population Hoechst High Intensity Objects (%) [9]: 19%
Population Membrane Permeable-Phenotype (%) [9]: 2%
Population Mitochondria Different-Phenotype (%) [9]: 66%
Population Mitotic Cells (%) [9]: 44%
Population Normal (%) [9]: 80%
Population Pyknosed Nuclei (%) [9]: 29%
Population Tubulin-Different-Phenotype (%) [9]: 74%
Total Cell Count [9]: 246
Population Apoptotic (%) [10]: 31%
Population Fragmented Nuclei (%) [10]: 4%
Population Healthy Nuclei (%) [10]: 75%
Population Hoechst High Intensity Objects (%) [10]: 1%
Population Membrane Permeable-Phenotype (%) [10]: 8%
Population Mitochondria Different-Phenotype (%) [10]: 20%
Population Mitotic Cells (%) [10]: 68%
Population Normal (%) [10]: 98%
Population Pyknosed Nuclei (%) [10]: 19%
Population Tubulin-Different-Phenotype (%) [10]: 54%
Total Cell Count [10]: 469
Population Apoptotic (%) [11]: 92%
Population Fragmented Nuclei (%) [11]: 17%
Population Healthy Nuclei (%) [11]: 30%
Population Hoechst High Intensity Objects (%) [11]: 15%
Population Membrane Permeable-Phenotype (%) [11]: 5%
Population Mitochondria Different-Phenotype (%) [11]: 100%
Population Mitotic Cells (%) [11]: 7%
Population Normal (%) [11]: 84%
Population Pyknosed Nuclei (%) [11]: 52%
Population Tubulin-Different-Phenotype (%) [11]: 96%
Total Cell Count [11]: 223
Population Fragmented Nuclei (%) [12]: 4%
Population Healthy Nuclei (%) [12]: 54%
Population Hoechst High Intensity Objects (%) [12]: 3%
Population Membrane Permeable-Phenotype (%) [12]: 9%
Population Mitochondria Different-Phenotype (%) [12]: 68%
Population Normal (%) [12]: 96%
Population Pyknosed Nuclei (%) [12]: 41%
Total Cell Count [12]: 178
